Measured values taken from ChEMBL document CHEMBL5149991 (J Med Chem, 2021).

Experiments:
[1] = target: T1, D(3) dopamine receptor (Homo sapiens, UniProt P35462); assay: Displacement of [3H]N-methylspiperone from human D3 receptor stably expressed in HEK293T cells co-expressing luciferase and CEK incubated for 140 mins by radioligand competition binding based assay; format: cell-based
[2] = target: T1, D(3) dopamine receptor; assay: Agonist activity at human D3 receptor stably expressed in HEK293T cells co-expressing ElucN-betaarr2 hD3R-ElucC by beta-arrestin2 recruitment assay; format: functional, cell-based
[3] = target: Beta-1 adrenergic receptor (Homo sapiens, UniProt P08588); assay: Displacement of [3H]CGP12177 from human beta-1 adrenergic receptor […] in HEK293T cell membrane incubated for 2 hrs by scintillation counting analysis; format: cell membranes
Method in brief: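 Membranes of transiently transfected HEK293T cells in 25 mM HEPES, 5 mM MgCl2, 1 mM EDTA, 0.01% BSA, pH 7.4. β1 at 2 μg/well, β2 at 4 μg/well, with 0.2 nM [3H]CGP12177. Nonspecific binding with 10 μM CGP12177. IC50 converted to Ki by Cheng–Prusoff.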

[4] = target: Mu-type opioid receptor (Homo sapiens, UniProt P35372); assay: Displacement of [3H]diprenorphine from human mu-opioid receptor […] in HEK293T cell membrane incubated for 2 hrs by scintillation counting analysis; format: cell membranes
Method in brief: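 Transiently transfected HEK293T membranes in 50 mM Tris, pH 7.4. α2A: 10 μg/well, 0.5 nM [3H]RX821002, nonspecific with 10 μM RX821002. μOR: 6 μg/well, 0.3 nM [3H]diprenorphine, nonspecific with 10 μM naloxone. Ki from IC50 by Cheng–Prusoff.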

[5] = target: T2, Histamine H2 receptor (Homo sapiens, UniProt P25021); assay: Displacement of [3H]UR-DE257 from human histamine H2 receptor stably expressed in baculovirus infected Sf9 cell membrane co-expressing RG-Salpha S incubated for 60 mins by scintillation counting analysis; format: cell membranes
[6] = Chemical stability in pH 7.4 buffer measured at 0 to 2 weeks by HPLC analysis; format: physicochemical; details: time 0-2 weeks
[7] = target: T2, Histamine H2 receptor; assay: Agonist activity at human histamine H2 receptor stably expressed in HEK293T cells co-expressing ARRB2 incubated for 60 mins by beta-arrestin2 recruitment assay; format: functional, cell-based
[8] = target: T2, Histamine H2 receptor; assay: Agonist activity at human histamine H2 receptor stably expressed in baculovirus infected Sf9 cell membrane co-expressing RG-Salpha S incubated for 90 mins by [35S]GTPgammaS binding based liquid scintillation counting method; format: functional, cell membranes
[9] = target: T2, Histamine H2 receptor; assay: Agonist activity at human histamine H2 receptor stably expressed in HEK293T cells co-expressing NlucN-mGs/hH2R-NlucC assessed as induction of mini-Gs protein recruitment using furimazine as substrate measured for 45 mins by luminescence assay
[10] = target: Histamine H2 receptor (Cavia porcellus) (UniProt P47747); assay: Agonist activity at guinea pig histamine H2 receptor stably transfected in HEK293T cells co-expressing NlucN-mGs/gpH2R-NlucC assessed as maximum efficacy at 100 uM by mini-G protein recruitment assay relative to histamine; format: functional, cell-based
[11] = target: Histamine H2 receptor (Cavia porcellus) (UniProt P47747); assay: Agonist activity at histamine H2 receptor in spontaneous beating guinea pig right atrium assessed as increase in heart beat at 30 uM relative to histamine; format: functional, tissue-based; details: Right cardiac atrium

Mu-type opioid receptor, sequence (P35372 whole entry): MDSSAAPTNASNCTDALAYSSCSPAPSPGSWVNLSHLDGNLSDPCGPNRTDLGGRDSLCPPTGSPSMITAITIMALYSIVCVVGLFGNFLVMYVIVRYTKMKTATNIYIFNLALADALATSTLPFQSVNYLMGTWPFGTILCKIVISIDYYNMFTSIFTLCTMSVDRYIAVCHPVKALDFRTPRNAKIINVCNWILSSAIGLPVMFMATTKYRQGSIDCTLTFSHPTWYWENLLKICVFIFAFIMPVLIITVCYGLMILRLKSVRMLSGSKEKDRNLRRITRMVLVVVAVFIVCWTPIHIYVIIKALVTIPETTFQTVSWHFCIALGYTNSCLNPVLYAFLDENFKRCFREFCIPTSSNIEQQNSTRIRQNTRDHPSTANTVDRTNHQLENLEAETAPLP
Beta-1 adrenergic receptor, sequence (P08588 whole entry): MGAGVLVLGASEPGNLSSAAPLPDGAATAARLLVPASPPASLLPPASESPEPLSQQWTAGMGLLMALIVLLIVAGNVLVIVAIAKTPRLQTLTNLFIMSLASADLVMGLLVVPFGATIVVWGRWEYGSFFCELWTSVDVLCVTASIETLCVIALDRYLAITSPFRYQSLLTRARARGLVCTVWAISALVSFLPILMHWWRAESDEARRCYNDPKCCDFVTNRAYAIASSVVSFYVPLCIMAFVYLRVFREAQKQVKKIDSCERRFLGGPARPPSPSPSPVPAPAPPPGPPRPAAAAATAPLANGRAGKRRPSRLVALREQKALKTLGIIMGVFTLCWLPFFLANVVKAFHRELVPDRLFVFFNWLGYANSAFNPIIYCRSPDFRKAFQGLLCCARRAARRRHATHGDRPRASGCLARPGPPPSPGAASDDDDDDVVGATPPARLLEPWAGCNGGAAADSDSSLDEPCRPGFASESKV
T1 sequence (P35462 whole entry): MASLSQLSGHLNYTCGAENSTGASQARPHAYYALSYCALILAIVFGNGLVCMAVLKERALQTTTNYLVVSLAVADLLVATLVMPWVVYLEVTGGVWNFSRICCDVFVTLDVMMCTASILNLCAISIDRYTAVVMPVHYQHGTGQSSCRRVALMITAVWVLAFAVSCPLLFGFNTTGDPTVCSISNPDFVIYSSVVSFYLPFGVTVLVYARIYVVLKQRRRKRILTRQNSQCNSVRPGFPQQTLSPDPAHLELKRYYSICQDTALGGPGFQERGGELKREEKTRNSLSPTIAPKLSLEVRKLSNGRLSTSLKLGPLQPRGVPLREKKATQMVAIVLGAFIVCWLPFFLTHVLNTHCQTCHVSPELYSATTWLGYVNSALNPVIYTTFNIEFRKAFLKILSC
T2 sequence (P25021 whole entry): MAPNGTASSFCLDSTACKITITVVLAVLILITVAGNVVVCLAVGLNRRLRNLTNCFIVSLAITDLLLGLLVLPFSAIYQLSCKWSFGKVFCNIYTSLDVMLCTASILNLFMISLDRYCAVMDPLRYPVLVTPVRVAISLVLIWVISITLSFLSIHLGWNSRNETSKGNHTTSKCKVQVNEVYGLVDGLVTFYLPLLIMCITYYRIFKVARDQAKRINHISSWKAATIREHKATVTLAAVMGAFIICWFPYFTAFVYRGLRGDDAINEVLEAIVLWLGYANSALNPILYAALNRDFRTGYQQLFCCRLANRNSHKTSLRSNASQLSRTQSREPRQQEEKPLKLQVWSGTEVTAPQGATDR
Histamine H2 receptor (Cavia porcellus), sequence (P47747 whole entry): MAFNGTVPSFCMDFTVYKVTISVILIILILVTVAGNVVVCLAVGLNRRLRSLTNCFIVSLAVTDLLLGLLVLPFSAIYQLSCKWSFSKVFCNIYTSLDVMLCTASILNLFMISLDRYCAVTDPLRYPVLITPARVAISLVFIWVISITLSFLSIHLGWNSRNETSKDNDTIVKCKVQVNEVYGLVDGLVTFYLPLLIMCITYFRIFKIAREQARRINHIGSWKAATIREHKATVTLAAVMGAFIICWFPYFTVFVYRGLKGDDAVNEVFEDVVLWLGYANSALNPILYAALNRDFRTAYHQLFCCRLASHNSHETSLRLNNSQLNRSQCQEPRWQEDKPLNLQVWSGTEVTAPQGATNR

SMILES	Ki [1] [nM]	EC50 [2] [nM]	Kd [3] [nM]	pKi [3]	Kd [4] [nM]	pKi [4]	Ki [5] [nM]	Stability [6]	EC50 [7] [nM]	EC50 [8] [nM]	EC50 [9] [nM]	Emax [10] [%]	Emax [11] [%]
N/C(=N\C(=O)NCc1ccccc1)NCCCc1nnc(N)s1	2630	1200	0.075	< 4	0.09	5.4	–	–	–	–	–	–	–
CCCCCNC(=O)/N=C(\N)NCCCc1nnc(N)s1.O=C(O)C(F)(F)F.O=C(O)C(F)(F)F	–	–	0.075	< 4	0.09	5.47	3.02	Stable	234	25.7	5.75	–	–
C[C@@H](NC(=O)/N=C(\N)NCCCc1ncn[nH]1)c1ccccc1	> 10000	> 10000	0.075	4.31	0.09	4.76	53.7	–	324	–	25.7	86	115
CCCCCNC(=O)/N=C(\N)NCCCc1sc(N)nc1C	–	–	0.075	4.66	0.09	5.99	–	–	–	–	–	–	–
